The source made the active and inactive calls. No cut-off for these calls is given here.
Key:
RBL-2H3 [1] = test: Anti-inflammatory activity in DNP-IgE-stimulated rat RBL2H3 cells assessed as reduction of IL4 secretion at >20 nM pretreated for 10 mins followed by DNP-HSA stimulation measured after 1 hr by ELISA; type: functional, cell-based
In short: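 RBL-2H3 cells, 2.5 × 10^4/well, cultured overnight, then sensitised 2 h with 50 ng/mL anti-DNP IgE in DMEM/10% FBS at 37 °C, 5% CO2. After washing, drug added in DMF (0.05% final). After 10 min, challenged with DNP-HSA (50 ng/mL final) for 1 h. Supernatant rat IL-4 measured by ELISA on Luminex multiplex system. Mean ± SEM, n = 3.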

RBL-2H3 [2] = test: Cytotoxicity against rat RBL2H3 cells assessed as inhibition of cell proliferation at >5 nM after 24 hrs by CCK8 assay; type: cell-based; conditions: rbl-2h3, 24 h
RBL-2H3 [3] = test: Cytotoxicity against rat RBL2H3 cells assessed as inhibition of cell proliferation up to 4000 nM after 24 hrs by CCK8 assay; type: cell-based; conditions: rbl-2h3, 24 h
In short: (§1)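 RBL-2H3 cells seeded 10^5/well, 12 h at 37 °C, 5% CO2, then exposed to drug in DMEM for 24 h at 37 °C; medium replaced with serum-containing medium, CCK-8 (WST-8) added, absorbance at 450 nm after 1 h. Relative viability vs control, n = 4, Student's t-test p < 0.05.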

RBL-2H3 [4] = test: Anti-inflammatory activity in DNP-IgE-stimulated rat RBL2H3 cells assessed as reduction of IL4 secretion pretreated for 10 mins followed by DNP-HSA stimulation measured after 1 hr by ELISA
RBL-2H3 [5] = test: Anti-inflammatory activity in DNP-IgE-stimulated rat RBL2H3 cells assessed as reduction of IL4 secretion at >2000 nM pretreated for 10 mins followed by DNP-HSA stimulation measured after 1 hr by ELISA; type: functional, cell-based
In short: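 RBL-2H3 cells (2.5 × 10^4/well, cultured overnight in DMEM + 10% FBS, penicillin/streptomycin, 37 °C, 5% CO2) sensitized 2 h with 50 ng/mL anti-DNP IgE, washed, then drug in DMF (0.05% final) added 10 min before DNP-HSA (50 ng/mL final); IL-4 in supernatant after 1 h by rat IL-4 ELISA/Luminex. IC50 from dose–response curves.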

RBL-2H3 [6] = test: Cytotoxicity against rat RBL2H3 cells assessed as inhibition of cell proliferation at >40 nM after 24 hrs by CCK8 assay; type: cell-based; conditions: rbl-2h3, 24 h; in short: as §1

| Structure (SMILES) | Activity (RBL-2H3 [1]) | Activity (RBL-2H3 [2]) | Activity (RBL-2H3 [3]) | IC50 (RBL-2H3 [4]) | other results |
| --- | --- | --- | --- | --- | --- |
| CCCC[C@H]1C(=O)O[C@H](C)[C@H](NC(=O)c2cccc(NC=O)c2O)C(=O)O[C@@H](C)[C@@H]1OC(=O)CC(C)C [ANTIMYCIN A3] | Active | Toxic | – | – | – |
| CCC[C@H]1C(=O)O[C@H](C)[C@H](NC(=O)c2cccc(NC=O)c2O)C(=O)O[C@@H](C)[C@@H]1OC(=O)CC(C)C | Active | Toxic | – | – | – |
| COc1ccnc(C(=O)N[C@H]2COC(=O)[C@H](Cc3ccccc3)[C@@H](OC(=O)CC(C)C)[C@H](C)OC2=O)c1O | – | – | Non-Toxic | 4.39 µM | – |
| CCCC[C@H]1C(=O)OC[C@H](NC(=O)c2nccc(OC)c2O)C(=O)O[C@@H](C)[C@@H]1OC(=O)C(C)C | – | – | Non-Toxic | – | – |
| CCCCCC[C@H]1C(=O)O[C@H](C)[C@H](NC(=O)c2cccc(NC=O)c2O)C(=O)O[C@@H](C)[C@@H]1OC(=O)CC(C)C [ANTIMYCIN A] | Active | Toxic | – | – | – |
| CCCCC[C@H]1C(=O)O[C@H](C)[C@H](NC(=O)c2cccc(NC=O)c2O)C(=O)O[C@@H](C)[C@@H]1OC(=O)CC(C)C | Active | Toxic | – | – | – |
| CC(C)C(=O)O[C@H]1[C@H](C)OC(=O)[C@@H](NC(=O)c2cccc(NC=O)c2O)COC(=O)[C@@H]1Cc1ccccc1 | – | – | Non-Toxic | 0.0413 µM | – |
| COc1ccnc(C(=O)N[C@H]2COC(=O)[C@H](Cc3ccccc3)[C@@H](OC(=O)C(C)C)[C@H](C)OC2=O)c1O | – | – | Non-Toxic | 1.38 µM | Activity (RBL-2H3 [5]): Active |
| CC(C)C(=O)O[C@H]1[C@H](C)OC(=O)[C@@H](NC(=O)c2cccc(NC=O)c2O)[C@@H](C)OC(=O)[C@@H]1Cc1ccccc1 [SPLENOCIN B] | Active | – | – | – | Activity (RBL-2H3 [6]): Toxic |

— ChEMBL document CHEMBL4266052, “Evaluation of Inhibitory Activities of UK-2A, an Antimycin-Type Antibiotic, and Its Synthetic Analogues against the Production of Anti-inflammatory Cytokine IL-4” (J Nat Prod, 2018)
